# Compounds with a hit are over-represented: about 2.9% of the library has one in this group of screens.
# M1 ag parental: M1 agonist counterscreen hit in parental CHO-K1 cells; activation, % at 3 µM; 360,000 tested, 0.48% active; Fluo-8 calcium fluorescence; scaled to maximal ATP response, vehicle zero; in the data active = activation above about 15%;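 also: untransfected CHO-K1 host cells lacking M1 receptor as counterscreen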
# OX1R antag-1: blocks the human orexin 1 receptor; O43613; OX1R-expressing cells, FRET antagonist read-out; inhibition, % at 6.6 µM; 330,000 tested, 1.8% active; in the data active = inhibition mostly above about 38%, no sharp cut-off; inactive = mostly below about 40%;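 also: 0% = agonist challenge alone and 100% = reference antagonist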
# Target sequence (O43613 whole entry, looked up): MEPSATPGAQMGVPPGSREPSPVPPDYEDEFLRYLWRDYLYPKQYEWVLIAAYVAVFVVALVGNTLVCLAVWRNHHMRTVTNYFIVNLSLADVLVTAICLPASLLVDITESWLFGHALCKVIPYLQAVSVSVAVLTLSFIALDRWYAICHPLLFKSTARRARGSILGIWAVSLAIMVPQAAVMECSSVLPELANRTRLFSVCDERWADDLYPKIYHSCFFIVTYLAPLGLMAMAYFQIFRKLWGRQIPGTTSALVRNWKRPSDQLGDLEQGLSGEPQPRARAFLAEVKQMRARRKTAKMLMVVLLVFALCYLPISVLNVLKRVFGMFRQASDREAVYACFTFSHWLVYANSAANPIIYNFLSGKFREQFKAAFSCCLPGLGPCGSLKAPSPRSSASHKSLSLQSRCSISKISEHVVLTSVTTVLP
# CHO-K1 Ca antag: M1 antagonist counterscreen hit in parental CHO-K1 cells. ATP-induced calcium, Fluo-8 fluorescence. inhibition, % at 3 µM. 360,000 tested, 0.6% active. AID 602250;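 active = inhibition above a per-plate cutoff, the plate's mean sample inhibition plus 3 SD, cut at about 24% in these data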;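 also: 0% = DMSO plus EC80 ATP and 100% = DMSO alone without ATP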
# CHO parental Ca: counter-screen for OX1R antagonists: effect in parental CHO cells. 330,000 tested, 0.63% active. AID 463079. inhibition, % at 5.6 µM. parental CHO-K1, ATP-induced calcium, Fluo-8 fluorescence;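 active = inhibition above that plate's mean sample inhibition plus 3 SD, cut at about 26% in these data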;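 also: 0% = ATP-challenged DMSO wells and 100% = DMSO wells without ATP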
#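 Test system: parental CHO cells; detection: calcium-sensitive Fluo-8 fluorescence; evaluation: percent inhibition of calcium signal; also added: ATP as calcium-mobilizing challenge; repeats: one well per compound; control set: ATP-challenged DMSO wells low, unchallenged DMSO wells high; compound: single nominal dose of 5.6 µM per compound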
# CHO-K1 Ca PAM: M1 PAM counterscreen hit in parental CHO-K1 cells. ATP EC20, Fluo-8 calcium fluorescence; 0% at ATP EC20, 100% at ATP max. activation, % at 3 µM. 360,000 tested, 0.02% active. AID 602247;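 active = activation above the run cutoff, the mean activation of all test compounds plus 3 SD, cut at about 40% in these data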;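 also: peak over basal fluorescence ratio in a 140 s read after ATP addition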
# OX1R antag-2: human HCRTR1 antagonism; O43613; CHO/OX1R cells, Fluo-8 calcium fluorescence, orexin A; inhibition, % at 5 µM; 330,000 tested, 0.43% active;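 active = inhibition above its plate's threshold, mean inhibition of all tested compounds on the plate plus 3 SD, cut at about 37% in these data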;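 also: 0% = orexin A challenge wells and 100% = SB-334867-A antagonist wells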
# OX1R HTRF conf: OX1R (human) antagonism, HTRF confirmed; OX1R-expressing cells, HTRF antagonist assay; shares compounds with OX1R antag-1; 1,800 tested, 49% active; inhibition, % at 6.6 µM; in the data active = inhibition above about 55%;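 also: CHO cells expressing OX1R stimulated with orexin A at about EC80; 0% = agonist challenge alone and 100% = reference antagonist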
# CHO-K1 HTRF: signal in parental CHO-K1 cells, OX1R antagonist counter-screen; shares compounds with OX1R antag-1; AID 493232; HTRF counterscreen; inhibition, % at 6.6 µM; 1,800 tested, 48% active; in the data active = inhibition above about 17%;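 also: 0% = agonist challenge with vehicle and 100% = vehicle alone without agonist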
# * hit, by the source's call; / = not tested or not shown.
SMILES,M1 ag parental,OX1R antag-1,CHO-K1 Ca antag,CHO parental Ca,CHO-K1 Ca PAM,OX1R antag-2,OX1R HTRF conf,CHO-K1 HTRF
COc1ccccc1-c1nc2s/c(=C\c3cccs3)c(=O)n2n1,0,-1,-6,1,6,-5,/,/
CC1CN(C(=O)/C=C/c2ccc([N+](=O)[O-])s2)CC(C)O1 (stereo not drawn),0,126*,-15,-34,4,-26,65*,75*
COc1ccc(/C=C2\SC(N3CCCCC3)=NC2=O)cc1,-1,23,-4,-26,5,-20,/,/
Cc1nn2c3ccccc3nc2c2ccccc12,3,88*,-6,-11,18,25,83*,-12
O=C(/C=C/c1ccc([N+](=O)[O-])cc1)NNC(=O)C1CC1,11,137*,-5,-1,4,1,49,66*
O=C(O)/C=C(/c1ccccc1)C(F)(F)F,0,/,-15,/,20,/,/,/
Cc1ccc2cc3cc(C(=O)NCCN4CCOCC4)oc3nc2c1,0,117*,-1,-8,15,-6,46,38*
COc1ccc(/C=C/c2ccc3ccccc3[n+]2C)cc1OC,0,78*,-10,5,-4,-5,70*,86*
COc1ccc(N(C)S(=O)(=O)c2cccc(C(=O)N(C)Cc3ccc(C)o3)c2)cc1,4,4,-5,-20,18,-2,/,/
Nc1ccc(C#Cc2ccc3oc4ccccc4c(=O)c3c2)cc1,0,28,-5,1,-2,-17,/,/
Cn1c(=O)oc2cc(S(=O)(=O)NCCC(=O)N3CCN(c4ccccc4F)CC3)ccc21,3,12,-2,-13,-7,-8,/,/
Cc1cc(C)c(S(=O)(=O)N2CCOC2CNC(=O)C(=O)NCCN(C)C)c(C)c1 (stereo not drawn),1,16,-6,-7,17,0,/,/
O=[N+]([O-])c1ccc(Nc2cccc(F)c2)nc1,1,10,-7,20,-2,-5,/,/
COc1ccc(-c2cc(C(F)F)n3ncc(C(=O)n4ccnc4C)c3n2)cc1,-1,108*,-1,-17,9,-14,43,29*
NC(=O)c1ccsc1NC(=O)COC(=O)/C=C/c1ccc([N+](=O)[O-])cc1,12,9,-3,-5,1,-4,/,/
COc1ccc(-n2nc([N+](=O)[O-])c(=NCCCN3CCCC3=O)n2O)cc1,0,154*,-11,-5,14,0,51,88*
Cc1sc2ncnc(N3CCC(C(=O)NNC(=O)COc4ccccc4Cl)CC3)c2c1C,13,26,4,-5,-7,10,/,/
Cc1c(C(=O)OCC(=O)N(C)CC(=O)Nc2ccc(F)cc2)oc2ccccc12,0,9,-4,-15,-6,-19,/,/
O=C(Nc1cccc(-c2nc3ccccc3[nH]2)c1)c1ccccn1,3,88*,-4,-17,5,-14,86*,9
COc1cc(SC)ccc1C(=O)Nc1ccc2ncccc2c1,2,90*,-6,-23,20,-1,86*,14
COc1cccc(/C=N/NC(=O)C(=O)NCc2ccco2)c1OC,-1,14,-14,-20,19,-18,/,/
Cc1c(Br)c([N+](=O)[O-])nn1C(C)C(=O)NCc1ccco1 (stereo not drawn),0,16,-2,-8,5,0,/,/
C[C@H](O)[C@@H]1C(=O)N2CCc3c([nH]c4ccccc34)[C@@H]2C[C@@H]1N(C)Cc1ccc2c(c1)OCO2,1,/,-5,/,13,/,/,/
O=C(COc1ccccc1)NCC(=O)N/N=C/c1ccc(Cl)cc1,1,28,-3,-13,-17,-22,/,/
COc1cc2c(c(OC)c1OC)-c1ccc(SC)c(=O)cc1C(NC=O)CC2 (stereo not drawn),2,/,-10,/,6,/,/,/
SMILES,M1 ag parental,OX1R antag-1,CHO-K1 Ca antag,CHO parental Ca,CHO-K1 Ca PAM,OX1R antag-2,OX1R HTRF conf,CHO-K1 HTRF
COc1ccc(CCNc2ncnc3c2nnn3Cc2ccccc2)cc1OC,3,17,5,-19,-4,-25,/,/
CCc1nnc(N/N=C/c2ccccc2Cl)n1N,0,96*,15,4,-11,-6,19,13
Nc1nc2ccccc2n1/N=C/c1ccc([N+](=O)[O-])s1,1,78*,-15,-4,25,-4,27,27*
O=C(OCC(=O)N1CCCC1)c1cc([N+](=O)[O-])ccc1Cl,0,118*,-16,-5,-1,-6,55,56*
Cc1ccccc1NC(=O)Nc1ccc2c(c1)OCO2,1,38,-9,-7,0,2,/,/
CC1CCCN(S(=O)(=O)c2ccc(NC(=O)CN3C(=O)NC(C)(c4ccccc4)C3=O)cc2)C1 (stereo not drawn),1,14,-5,-2,6,-18,/,/
COc1ccc(C(=O)CC(=O)C(=O)Nc2ccc(C)c(Cl)c2)cc1,7,9,-12,-5,14,-24,/,/
Cc1cc(N=NC(=O)c2ccccc2O)c2ccccc2c1O,6,120*,-7,-8,16,-18,94*,48*
Cc1ccc(S(=O)(=O)N2CCCCC2)cc1NC(=O)CSc1ncnc2ccccc12,3,5,5,-26,1,-38,/,/
O=C(Nc1ccc([N+](=O)[O-])cc1)C(=O)Nc1cccc(C(=O)O)c1,1,79*,-8,-6,9,-6,36,32*
[O-][n+]1c2ccccc2[n+]([O-])c2cc(O)ccc21,0,92*,-10,-4,-3,-13,63*,111*
Cc1cc(C(=O)Nc2ccc(Cl)c(S(=O)(=O)N3CCOCC3)c2)c2ccccc2n1,7,9,-15,-5,11,-13,/,/
NC(=S)N=Nc1c(O)[nH]c2ccc(F)cc12,1,83*,-15,-2,22,5,46,36*
CCCn1c(/C=C/c2cc[n+](C)cc2)nc2ccccc21,0,78*,1,0,8,10,50,47*
O=C(O)c1ccc(S(=O)(=O)NC2CCCc3ccccc32)cc1 (stereo not drawn),0,4,-10,-10,9,1,/,/
O=c1c2ccccc2oc2ccccc12,0,/,3,/,1,/,/,/
O=C(CNC(=O)c1ccc(Br)cc1)NCC(=O)OCC(=O)c1ccc([N+](=O)[O-])cc1,0,87*,-5,-12,24,-20,35,50*
O=[N+]([O-])c1ccc(NCCN2CCOCC2)c([N+](=O)[O-])c1,3,/,-3,/,11,/,/,/

# Screening data from PubChem BioAssay.
